What is called inhibition is the relative decrease from the control value, in per cent. What is called pIC50 is the negative decadic logarithm of the IC50, by convention in mol/L.

inhibition, IC50 and Activity data for 1 compound are collected here from ChEMBL document CHEMBL5661979, “Pharmacological inhibition of BMK1 suppresses tumor growth through promyelocytic leukemia protein” (Cancer Cell, 2010).

The target in series [1] is T1, Glycogen synthase kinase-3 beta (Homo sapiens, UniProt P49841). Description: Inhibition of GSK3B isoform 2 in human HeLa cells lysate at 50 uM pre incubated for 15 mins followed by ATP acyl phosphate probe addition and measured after 10 mins by LC-MS/MS analysis relative to control. Format: subcellular. The following applies: time 25.0 min.
Target sequence in this assay (P49841 whole entry, looked up, canonical isoform): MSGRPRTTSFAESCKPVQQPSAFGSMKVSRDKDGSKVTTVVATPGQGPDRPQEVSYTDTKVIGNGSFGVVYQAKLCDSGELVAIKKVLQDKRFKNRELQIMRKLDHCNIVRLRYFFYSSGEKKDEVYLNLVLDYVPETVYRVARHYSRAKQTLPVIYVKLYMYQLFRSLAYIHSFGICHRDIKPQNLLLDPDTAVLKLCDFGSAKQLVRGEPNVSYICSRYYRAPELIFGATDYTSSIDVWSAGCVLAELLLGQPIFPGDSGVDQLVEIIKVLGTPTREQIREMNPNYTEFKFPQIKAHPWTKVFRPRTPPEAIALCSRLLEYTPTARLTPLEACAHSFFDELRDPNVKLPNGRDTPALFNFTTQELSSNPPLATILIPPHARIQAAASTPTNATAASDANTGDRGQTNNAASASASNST
Series [2] concerns the target Peripheral plasma membrane protein CASK (Homo sapiens) (UniProt O14936). Kind of series: Inhibition of CASK in human HeLa cells lysate at 10 uM pre incubated for 15 mins followed by ADP acyl phosphate probe addition and measured after 10 mins by LC-MS/MS analysis relative to control. The series is classed as subcellular. The following applies: time 25.0 min. In short, it runs like this:
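KiNativ profiling in HeLa lysate (5 mg/mL total protein). Lysate incubated 15 min with inhibitor at 50, 10, 2, 0.8 or 0 μM. ATP or ADP acylphosphate probe then added (5 μM final) and reacted 10 min. Reaction stopped with urea and analysed by targeted MS, using up to four fragment ions per kinase peptide-probe conjugate. % inhibition taken against untreated lysate. Run in duplicate.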

Series [3] is described as follows: Inhibition of KHS1/2 in human HeLa cells lysate at 2 uM pre incubated for 15 mins followed by ATP acyl phosphate probe addition and measured after 10 mins by LC-MS/MS analysis relative to control. The following applies: 25 min, condition cancer.
Series [4] deals with T1, Glycogen synthase kinase-3 beta. Kind of series: Inhibition of GSK3B isoform 2 in human HeLa cells lysate pre incubated for 15 mins followed by ATP acyl phosphate probe addition and measured after 10 mins by LC-MS/MS analysis. The series is classed as subcellular.
Target sequence in this assay (P49841 whole entry, canonical isoform): as the sequence (P49841 whole entry, looked up, canonical isoform) above
Series [5] can be described thus: Toxicity in C57Bl/6 mouse assessed as effect on total bilirubin level at 50 mg/kg, ip for 14 days (reference value: 0.3 mg/dl). Format: organism-based. The following applies: in vivo, 336 h, time 14 day.
Series [6] concerns the target Ribosomal protein S6 kinase alpha-5 (Homo sapiens, UniProt O75582). Description: Inhibition of MSK1 in human HeLa cells lysate pre incubated for 15 mins followed by ATP acyl phosphate probe addition and measured after 10 mins by LC-MS/MS analysis. The series is classed as subcellular.
Series [7] deals with Serine/threonine-protein kinase 3/4 (Homo sapiens) (UniProt Q13043+Q13188). Kind of series: Inhibition of MST1/2 in human HeLa cells lysate at 2 uM pre incubated for 15 mins followed by ADP acyl phosphate probe addition and measured after 10 mins by LC-MS/MS analysis relative to control. The series is classed as subcellular. The following applies: time 25.0 min.
Sequence of Serine/threonine-protein kinase 3/4 (Homo sapiens) (Q13043 whole entry, looked up): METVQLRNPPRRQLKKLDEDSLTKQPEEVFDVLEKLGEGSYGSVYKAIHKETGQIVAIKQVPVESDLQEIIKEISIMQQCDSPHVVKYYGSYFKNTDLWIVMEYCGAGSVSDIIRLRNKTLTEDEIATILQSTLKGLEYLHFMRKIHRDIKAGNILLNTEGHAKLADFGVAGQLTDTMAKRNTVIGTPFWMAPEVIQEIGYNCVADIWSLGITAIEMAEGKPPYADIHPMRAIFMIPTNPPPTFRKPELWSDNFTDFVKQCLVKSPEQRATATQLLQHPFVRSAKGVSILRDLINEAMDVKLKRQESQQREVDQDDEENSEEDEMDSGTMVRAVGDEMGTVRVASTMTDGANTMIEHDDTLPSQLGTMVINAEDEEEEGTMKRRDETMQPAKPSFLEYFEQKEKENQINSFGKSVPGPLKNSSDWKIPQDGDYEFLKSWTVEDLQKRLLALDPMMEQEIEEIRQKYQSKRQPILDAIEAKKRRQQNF
Sequence of Serine/threonine-protein kinase 3/4 (Homo sapiens) (Q13188 whole entry, looked up): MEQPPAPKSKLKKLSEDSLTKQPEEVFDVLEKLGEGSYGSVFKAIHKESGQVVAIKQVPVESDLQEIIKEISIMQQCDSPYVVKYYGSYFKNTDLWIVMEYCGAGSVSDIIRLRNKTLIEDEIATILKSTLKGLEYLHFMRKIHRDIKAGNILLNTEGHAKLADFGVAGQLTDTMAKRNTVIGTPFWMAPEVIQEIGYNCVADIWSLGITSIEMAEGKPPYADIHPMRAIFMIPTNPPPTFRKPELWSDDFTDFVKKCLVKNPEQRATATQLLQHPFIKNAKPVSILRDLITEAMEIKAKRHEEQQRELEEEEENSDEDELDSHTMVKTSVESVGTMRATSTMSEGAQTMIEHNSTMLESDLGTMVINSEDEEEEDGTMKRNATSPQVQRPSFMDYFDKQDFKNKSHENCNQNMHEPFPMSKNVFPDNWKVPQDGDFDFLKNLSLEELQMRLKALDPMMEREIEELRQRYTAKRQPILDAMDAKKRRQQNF
A short description of series [8]: Inhibition of NEK6/7 in human HeLa cells lysate at 50 uM pre incubated for 15 mins followed by ADP acyl phosphate probe addition and measured after 10 mins by LC-MS/MS analysis relative to control. The settings on record: 25 min, condition cancer.
A further series concerns the target AMPK alpha1/alpha2 (Homo sapiens, UniProt P54646+Q13131). Kind of series: Inhibition of AMPKalpha1/2 in human HeLa cells lysate at 2 uM pre incubated for 15 mins followed by ATP acyl phosphate probe addition and measured after 10 mins by LC-MS/MS analysis relative to control. The series is classed as subcellular. The following applies: time 25.0 min. In short, it runs like this:
(§1)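 HeLa cell lysates (5 mg/mL total protein) were preincubated with inhibitor at 0, 0.8, 2, 10 or 50 μM for 15 min. ATP or ADP acylphosphate probe was then added (5 μM final) for 10 min, and reactions were stopped with urea. Up to four fragment ions per kinase probe-peptide were quantified by targeted MS. % inhibition was taken relative to untreated lysate. Run in duplicate.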

For series [9], the target named is T2, STE20-related kinase adapter protein beta (Homo sapiens) (UniProt Q9C0K7).
T2 sequence (whole entry): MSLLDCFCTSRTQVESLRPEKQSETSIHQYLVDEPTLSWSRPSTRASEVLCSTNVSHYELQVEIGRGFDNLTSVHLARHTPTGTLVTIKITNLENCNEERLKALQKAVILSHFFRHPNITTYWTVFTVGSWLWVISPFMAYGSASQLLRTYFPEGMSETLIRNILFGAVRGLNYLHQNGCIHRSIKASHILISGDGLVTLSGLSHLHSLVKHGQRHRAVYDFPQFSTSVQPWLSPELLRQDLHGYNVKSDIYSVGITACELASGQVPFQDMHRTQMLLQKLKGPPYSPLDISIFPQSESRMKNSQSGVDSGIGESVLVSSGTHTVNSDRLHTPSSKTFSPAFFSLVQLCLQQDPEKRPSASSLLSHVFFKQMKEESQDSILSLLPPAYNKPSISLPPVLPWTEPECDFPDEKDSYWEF
Kind of series: Inhibition of ALS2CR2 in human HeLa cells lysate at 10 uM pre incubated for 15 mins followed by ADP acyl phosphate probe addition and measured after 10 mins by LC-MS/MS analysis relative to control. The series is classed as subcellular. The settings on record: time 25.0 min. In short, it runs like this: as §1

The nature of series [10]: Toxicity in C57Bl/6 mouse assessed as effect on locomotor activity at 50 mg/kg, ip for 14 days. The settings on record: in vivo, 336 h, time 14 day. Format: organism-based.
Series [11] has as its target MAP/microtubule affinity-regulating kinase 3 (Homo sapiens, UniProt P27448). Kind of series: Inhibition of MARK3 in human HeLa cells lysate at 10 uM pre incubated for 15 mins followed by ATP acyl phosphate probe addition and measured after 10 mins by LC-MS/MS analysis relative to control. The settings on record: time 25.0 min. The series is classed as subcellular.
Series [12] addresses T2, STE20-related kinase adapter protein beta (Homo sapiens). Kind of series: Inhibition of ALS2CR2 in human HeLa cells lysate at 2 uM pre incubated for 15 mins followed by ADP acyl phosphate probe addition and measured after 10 mins by LC-MS/MS analysis relative to control. The series is classed as subcellular. The settings on record: time 25.0 min. In short, it runs like this:
as §1

The target in series [13] is T3, Dual specificity mitogen-activated protein kinase kinase 7 (Homo sapiens) (UniProt O14733).
T3 sequence (whole entry): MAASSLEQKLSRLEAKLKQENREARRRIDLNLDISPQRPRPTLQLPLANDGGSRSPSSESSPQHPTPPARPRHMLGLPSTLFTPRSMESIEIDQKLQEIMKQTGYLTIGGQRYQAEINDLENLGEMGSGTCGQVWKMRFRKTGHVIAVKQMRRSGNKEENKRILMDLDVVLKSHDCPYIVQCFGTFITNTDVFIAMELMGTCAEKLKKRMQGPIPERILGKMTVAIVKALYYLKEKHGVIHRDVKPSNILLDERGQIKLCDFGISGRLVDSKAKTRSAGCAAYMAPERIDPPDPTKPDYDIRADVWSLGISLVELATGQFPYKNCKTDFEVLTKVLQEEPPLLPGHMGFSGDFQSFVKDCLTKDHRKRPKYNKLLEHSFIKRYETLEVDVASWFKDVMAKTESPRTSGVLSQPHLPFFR
Kind of series: Inhibition of MAP2K7 in human HeLa cells lysate at 50 uM pre incubated for 15 mins followed by ADP acyl phosphate probe addition and measured after 10 mins by LC-MS/MS analysis relative to control. Format: subcellular. The following applies: time 25.0 min.

Molecules are shown by their SMILES. pIC50: −log10 of the molar value.

Sequence of Peripheral plasma membrane protein CASK (Homo sapiens) (O14936 whole entry, the tested form may be a part): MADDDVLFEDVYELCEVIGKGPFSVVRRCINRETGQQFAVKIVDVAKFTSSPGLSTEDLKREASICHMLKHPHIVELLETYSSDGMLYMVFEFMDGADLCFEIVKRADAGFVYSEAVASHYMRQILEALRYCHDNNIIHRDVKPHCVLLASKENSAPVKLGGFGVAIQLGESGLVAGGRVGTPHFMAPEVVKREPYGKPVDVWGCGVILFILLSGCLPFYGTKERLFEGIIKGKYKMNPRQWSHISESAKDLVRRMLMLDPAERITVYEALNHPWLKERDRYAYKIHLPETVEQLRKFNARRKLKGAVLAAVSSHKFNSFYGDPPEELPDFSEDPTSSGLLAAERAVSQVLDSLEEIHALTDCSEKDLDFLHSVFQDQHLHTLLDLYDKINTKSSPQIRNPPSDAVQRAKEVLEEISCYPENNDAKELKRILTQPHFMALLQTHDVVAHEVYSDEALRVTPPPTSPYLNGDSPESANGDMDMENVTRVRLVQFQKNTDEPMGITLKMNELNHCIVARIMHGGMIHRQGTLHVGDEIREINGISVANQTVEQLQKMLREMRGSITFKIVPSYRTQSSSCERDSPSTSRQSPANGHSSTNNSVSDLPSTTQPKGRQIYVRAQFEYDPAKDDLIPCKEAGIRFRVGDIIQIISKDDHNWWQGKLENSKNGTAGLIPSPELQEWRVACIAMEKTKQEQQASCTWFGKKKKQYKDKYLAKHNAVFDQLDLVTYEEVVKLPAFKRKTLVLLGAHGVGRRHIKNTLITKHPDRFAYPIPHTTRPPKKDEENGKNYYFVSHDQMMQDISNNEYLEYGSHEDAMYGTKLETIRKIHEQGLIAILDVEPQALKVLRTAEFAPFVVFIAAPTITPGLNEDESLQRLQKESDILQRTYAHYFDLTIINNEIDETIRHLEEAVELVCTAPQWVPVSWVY
Sequence of Ribosomal protein S6 kinase alpha-5 (O75582 whole entry): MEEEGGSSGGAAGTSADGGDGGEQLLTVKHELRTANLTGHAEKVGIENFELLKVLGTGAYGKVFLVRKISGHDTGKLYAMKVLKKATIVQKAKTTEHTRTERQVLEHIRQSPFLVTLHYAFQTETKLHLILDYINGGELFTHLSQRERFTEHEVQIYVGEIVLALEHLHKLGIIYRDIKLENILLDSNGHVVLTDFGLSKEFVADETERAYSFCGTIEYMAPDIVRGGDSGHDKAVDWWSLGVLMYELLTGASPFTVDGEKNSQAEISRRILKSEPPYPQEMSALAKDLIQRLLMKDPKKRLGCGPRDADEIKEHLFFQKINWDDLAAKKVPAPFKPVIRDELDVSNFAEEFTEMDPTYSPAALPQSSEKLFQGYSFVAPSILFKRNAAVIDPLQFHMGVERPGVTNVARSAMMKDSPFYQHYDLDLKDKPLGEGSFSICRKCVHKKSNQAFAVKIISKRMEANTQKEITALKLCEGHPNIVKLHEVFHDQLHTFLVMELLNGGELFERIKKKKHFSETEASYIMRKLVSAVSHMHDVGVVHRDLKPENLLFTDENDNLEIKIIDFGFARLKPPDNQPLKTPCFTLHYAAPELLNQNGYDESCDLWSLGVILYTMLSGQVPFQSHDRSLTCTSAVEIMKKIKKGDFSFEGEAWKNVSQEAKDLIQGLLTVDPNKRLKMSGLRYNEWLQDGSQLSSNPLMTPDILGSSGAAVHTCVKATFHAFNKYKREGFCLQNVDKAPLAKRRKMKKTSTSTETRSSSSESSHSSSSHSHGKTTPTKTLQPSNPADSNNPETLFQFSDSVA
Sequence of AMPK alpha1/alpha2 (P54646 whole entry, looked up, the tested form may be a part): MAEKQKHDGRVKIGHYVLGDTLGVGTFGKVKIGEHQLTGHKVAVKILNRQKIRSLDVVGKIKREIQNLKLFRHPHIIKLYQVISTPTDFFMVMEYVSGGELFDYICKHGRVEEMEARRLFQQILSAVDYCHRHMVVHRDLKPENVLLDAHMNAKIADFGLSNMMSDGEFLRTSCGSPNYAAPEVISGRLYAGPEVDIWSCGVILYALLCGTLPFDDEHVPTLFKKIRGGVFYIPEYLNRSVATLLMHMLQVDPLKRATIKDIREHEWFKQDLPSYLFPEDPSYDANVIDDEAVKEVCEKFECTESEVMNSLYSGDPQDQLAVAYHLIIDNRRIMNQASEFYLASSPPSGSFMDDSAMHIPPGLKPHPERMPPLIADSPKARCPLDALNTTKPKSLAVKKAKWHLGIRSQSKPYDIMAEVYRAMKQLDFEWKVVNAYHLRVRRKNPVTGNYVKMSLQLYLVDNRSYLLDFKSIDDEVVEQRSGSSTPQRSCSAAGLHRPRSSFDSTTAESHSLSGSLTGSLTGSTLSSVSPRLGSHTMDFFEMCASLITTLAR
Sequence of AMPK alpha1/alpha2 (Q13131 whole entry, looked up, the tested form may be a part): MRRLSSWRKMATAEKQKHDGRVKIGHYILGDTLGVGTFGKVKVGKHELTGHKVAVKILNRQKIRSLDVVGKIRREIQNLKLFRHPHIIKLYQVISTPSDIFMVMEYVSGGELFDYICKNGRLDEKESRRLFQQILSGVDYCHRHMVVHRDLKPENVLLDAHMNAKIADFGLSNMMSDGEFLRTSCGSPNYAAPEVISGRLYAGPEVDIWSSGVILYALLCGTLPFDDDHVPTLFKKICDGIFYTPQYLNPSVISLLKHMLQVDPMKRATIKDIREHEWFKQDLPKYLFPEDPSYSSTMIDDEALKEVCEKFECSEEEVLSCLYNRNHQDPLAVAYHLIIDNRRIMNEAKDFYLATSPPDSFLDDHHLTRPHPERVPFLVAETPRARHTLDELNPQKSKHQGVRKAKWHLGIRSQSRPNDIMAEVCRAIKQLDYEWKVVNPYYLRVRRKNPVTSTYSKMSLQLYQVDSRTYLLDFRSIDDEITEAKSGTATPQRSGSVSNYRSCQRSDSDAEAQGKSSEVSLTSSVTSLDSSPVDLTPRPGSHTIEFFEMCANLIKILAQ
Sequence of MAP/microtubule affinity-regulating kinase 3 (P27448 whole entry, looked up): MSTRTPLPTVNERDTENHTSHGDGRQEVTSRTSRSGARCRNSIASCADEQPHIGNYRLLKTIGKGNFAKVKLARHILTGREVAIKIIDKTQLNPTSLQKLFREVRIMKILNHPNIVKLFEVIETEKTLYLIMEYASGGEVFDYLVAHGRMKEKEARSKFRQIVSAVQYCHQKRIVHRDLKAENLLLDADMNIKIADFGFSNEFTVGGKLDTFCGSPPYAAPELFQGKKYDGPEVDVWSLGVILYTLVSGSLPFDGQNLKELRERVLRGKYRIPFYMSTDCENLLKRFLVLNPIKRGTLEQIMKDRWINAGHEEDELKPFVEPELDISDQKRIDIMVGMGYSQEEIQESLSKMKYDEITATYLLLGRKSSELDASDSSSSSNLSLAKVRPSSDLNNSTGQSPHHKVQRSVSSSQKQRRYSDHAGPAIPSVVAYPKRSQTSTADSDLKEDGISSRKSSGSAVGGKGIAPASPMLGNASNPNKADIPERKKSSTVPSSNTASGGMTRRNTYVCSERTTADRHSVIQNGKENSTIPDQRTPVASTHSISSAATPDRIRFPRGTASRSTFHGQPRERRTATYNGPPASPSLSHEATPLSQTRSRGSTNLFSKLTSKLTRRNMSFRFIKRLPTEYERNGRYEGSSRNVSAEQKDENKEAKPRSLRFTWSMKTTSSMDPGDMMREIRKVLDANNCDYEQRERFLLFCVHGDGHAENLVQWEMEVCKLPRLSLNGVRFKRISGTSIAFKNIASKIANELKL

Regarding `CCOc1cc(N2CCC(O)CC2)ccc1Nc1ncc2c(n1)N(C)c1ccccc1C(=O)N2C`, the inhibition in series [1] is 22.3%; in series [2] it was -8.1%; in [7] it was -1.2%; against AMPK alpha1/alpha2, -0.7%; in series [9], -9.5%; in [11], -9.2%. Also, the figures for the inhibition in series [12] and in [13] were 17% and 4.2%, respectively. Also, the inhibition at 2 µM in [3] was -8.6%. Also, the pIC50 in series [4] and in series [6] was under 4.30 throughout. The results for the Activity in series [5] and in series [10] were 0.3 mg/dL and “Non-Toxic”, respectively. Moreover, the inhibition at 50 µM in series [8] is 5.6%.
